Legend:
Type in all cases: functional
NCI-H226 [1] = test: Cytotoxicity against human NCI-H226 cells assessed as cell growth at 10^-5 M after 48 hrs by SRB assay; details: NCI-H226, 48 h, read-out: Activity
SF-295 [2] = test: Cytotoxicity against human SF295 cells assessed as cell growth at 10^-5 M after 48 hrs by SRB assay; details: SF-295, 48 h, read-out: Activity
[3] = Cytotoxicity against human NCI-ADR-RES cells assessed as cell growth at 10^-5 M after 48 hrs by SRB assay; details: read-out: Activity
CAKI-1 = test: Cytotoxicity against human Caki1 cells assessed as cell growth at 10^-5 M after 48 hrs by SRB assay; details: CAKI-1, 48 h, read-out: Activity
Procedure, shortened: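 NCI-60 screen: lines kept in RPMI 1640 with 5% FBS, seeded at 5000–40,000 cells/well by doubling time, preincubated 24 h at 37 °C in 5% CO2. Time-zero plates TCA-fixed at drug addition. DMSO stocks diluted in medium, 48 h exposure. Fixation in cold TCA (final 10% adherent, 16% suspension), 0.4% SRB stain, solubilised in 10 mM Tris base, A515. Percent growth computed against control and time-zero.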

SW-620 = test: Growth inhibition of human SW620 cells after 48 hrs by SRB assay; details: SW-620, 48 h
Procedure, shortened: (§1)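 Adherent NCI-60 lines grown in RPMI 1640 with 5% FBS, seeded at 5000–40,000 cells/well, and preincubated 24 h at 37 °C, 5% CO2. Compound, stocked in DMSO, given either once at 10^-5 M or at five 10-fold dilutions for 48 h. Cells fixed with cold TCA (final 10%), stained with 0.4% SRB, and read at 515 nm. GI50 taken as 50% reduction in net protein increase versus time-zero and control plates.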

SF-295 [4] = test: Growth inhibition of human SF295 cells after 48 hrs by SRB assay; details: SF-295, 48 h; procedure, shortened: as §1
SK-MEL-28 = test: Growth inhibition of human SK-MEL-28 cells after 48 hrs by SRB assay; details: SK-MEL-28, 48 h; procedure, shortened: as §1
A498 = test: Growth inhibition of human A498 cells after 48 hrs by SRB assay; details: A498, 48 h
Procedure, shortened: (§2)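 Same 48 h NCI-60 five-dose SRB protocol. Adherent lines were fixed with cold TCA at 10% final; suspension lines such as CCRF-CEM were fixed with 16% final TCA. Stain was 0.4% SRB in 1% acetic acid for 10 min, solubilized in 10 mM Tris base and read at 515 nm. GI50 came from log concentration–growth curves, solving [(Ti−Tz)/(C−Tz)]×100 = 50.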

RXF 393 = test: Growth inhibition of human RXF393 cells after 48 hrs by SRB assay; details: RXF 393, 48 h; procedure, shortened: as §1
DU-145 = test: Growth inhibition of human DU145 cells after 48 hrs by SRB assay; details: DU-145, 48 h; procedure, shortened: as §2
[5] = Growth inhibition of human […] cells after 48 hrs by SRB assay
SR = test: Cytotoxicity against human SR cells assessed as cell growth at 10^-7 M after 48 hrs by SRB assay; details: read-out: Activity
NCI-H226 [6] = test: Cytotoxicity against human NCI-H226 cells assessed as cell growth at 10^-7 M after 48 hrs by SRB assay; details: NCI-H226, 48 h, read-out: Activity
SF-268 = test: Cytotoxicity against human SF268 cells assessed as cell growth at 10^-7 M after 48 hrs by SRB assay; details: SF-268, 48 h, read-out: Activity
LOX IMVI = test: Cytotoxicity against human LOXIMVI cells assessed as cell growth at 10^-4 M after 48 hrs by SRB assay; details: read-out: Activity
UACC-62 = test: Cytotoxicity against human UACC62 cells assessed as cell growth at 10^-4 M after 48 hrs by SRB assay; details: UACC-62, 48 h, read-out: Activity
SK-OV-3 = test: Cytotoxicity against human SKOV3 cells assessed as cell growth at 10^-4 M after 48 hrs by SRB assay; details: SK-OV-3, 48 h, read-out: Activity
MDA-MB-231 [7] = test: Cytotoxicity against human MDA-MB-231 cells assessed as cell growth at 10^-4 M after 48 hrs by SRB assay; details: MDA-MB-231, 48 h, read-out: Activity
MDA-MB-231 [8] = test: Cytotoxicity against human MDA-MB-231 cells assessed as cell growth at 10^-7 M after 48 hrs by SRB assay; details: MDA-MB-231, 48 h, read-out: Activity
[9] = Cytotoxicity against human Hs 578T cells assessed as cell growth at 10^-7 M after 48 hrs by SRB assay; details: read-out: Activity
Procedure, shortened: (§3)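 NCI-60 five-dose screen. Cells were grown in RPMI 1640 with 5% FBS and seeded at 5000–40,000 cells/well according to doubling time. They were pre-incubated 24 h at 37 °C in 5% CO₂, and time-zero (Tz) plates were TCA-fixed at drug addition. Five 10-fold dilutions of DMSO stock were applied for 48 h. Read-out was SRB staining, 515 nm absorbance, with percent growth calculated versus Tz and untreated control.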

T47D = test: Cytotoxicity against human T47D cells assessed as cell growth at 10^-7 M after 48 hrs by SRB assay; details: read-out: Activity
Malme-3M = test: Cytotoxicity against human MALME-3M cells assessed as cell growth at 10^-8 M after 48 hrs by SRB assay; details: read-out: Activity
UACC-257 = test: Cytotoxicity against human UACC257 cells assessed as cell growth at 10^-8 M after 48 hrs by SRB assay; details: UACC-257, 48 h, read-out: Activity
OVCAR-3 = test: Cytotoxicity against human OVCAR3 cells assessed as cell growth at 10^-8 M after 48 hrs by SRB assay; details: OVCAR-3, 48 h, read-out: Activity
UO-31 = test: Cytotoxicity against human UO31 cells assessed as cell growth at 10^-8 M after 48 hrs by SRB assay; details: UO-31, 48 h, read-out: Activity
HCC 2998 = test: Cytotoxicity against human HCC2998 cells assessed as cell growth at 10^-6 M after 48 hrs by SRB assay; details: HCC 2998, 48 h, read-out: Activity; procedure, shortened: as §3
KM12 = test: Cytotoxicity against human KM12 cells assessed as cell growth at 10^-6 M after 48 hrs by SRB assay; details: KM12, 48 h, read-out: Activity
NCI-H226 [10] = test: Growth inhibition of human NCI-H226 cells after 48 hrs by SRB assay; details: NCI-H226, 48 h; procedure, shortened: as §1
HT-29 = test: Growth inhibition of human HT-29 cells after 48 hrs by SRB assay; details: HT-29, 48 h; procedure, shortened: as §1
[11] = read-out: LC50 (the source's name)

COc1ccc(-c2nn3cc(-c4cccc(N)c4)nc3s2)cc1
growth at 10 µM (NCI-H226 [1]): 16% | growth at 10 µM (SF-295 [2]): 24% | growth at 10 µM [3]: 31% | growth at 10 µM (CAKI-1): 2% | GI50 (SW-620): 6.08 µM | TGI (SW-620): 76.6 µM | CC50 (SW-620; [11]): > 100 µM | GI50 (SF-295 [4]): 2.88 µM | TGI (SF-295 [4]): 29.3 µM | CC50 (SF-295 [4]; [11]): > 100 µM | GI50 (SK-MEL-28): 3.76 µM | TGI (SK-MEL-28): 26 µM | CC50 (SK-MEL-28; [11]): > 100 µM | GI50 (A498): 1.11 µM | LC50 (concentration giving 50% net cell kill) (A498): 45.2 µM | TGI (A498): 5.73 µM | GI50 (RXF 393): 1.38 µM | LC50 (RXF 393): 20.9 µM | TGI (RXF 393): 4.66 µM | GI50 (DU-145): 6.79 µM | LC50 (lethal concentration 50) (DU-145): > 100 µM | TGI (DU-145): 31.7 µM | GI50 [5]: 2.33 µM | growth at 0.1 µM (SR): 102% | growth at 0.1 µM (NCI-H226 [6]): 80% | growth at 0.1 µM (SF-268): 101% | growth at 100 µM (LOX IMVI): -29% | growth at 100 µM (UACC-62): -41% | growth at 100 µM (SK-OV-3): -68% | growth at 100 µM (MDA-MB-231 [7]): -35% | growth at 0.1 µM (MDA-MB-231 [8]): 81% | growth at 0.1 µM [9]: 84% | growth at 0.1 µM (T47D): 86% | growth at 0.01 µM (Malme-3M): 102% | growth at 0.01 µM (UACC-257): 100% | growth at 0.01 µM (OVCAR-3): 102% | growth at 0.01 µM (UO-31): 86% | growth at 1 µM (HCC 2998): 84% | growth at 1 µM (KM12): 84% | GI50 (NCI-H226 [10]): 1.53 µM | TGI (NCI-H226 [10]): 16.2 µM | CC50 (NCI-H226 [10]; [11]): 71.6 µM | GI50 (HT-29): 4.27 µM | LC50 (concentration killing 50% of cells) (HT-29): > 100 µM | TGI (HT-29): 23.2 µM

Source: ChEMBL document CHEMBL2146441, “2,6-Disubstituted imidazo[2,1-b][1,3,4]thiadiazoles: search for anticancer agents” (2012)
